In ChEMBL document CHEMBL4837231, “Development of peptide epoxyketones as selective immunoproteasome inhibitors” (Eur J Med Chem, 2021):

Experiments:
[1] = molecular target: T1, Proteasome subunit beta type-8 (Homo sapiens, UniProt P28062); assay: Inhibition of human proteasome subunit beta-5i chymotrypsin like activity using SUC-ANW-AMC as flurogenic substrate preincubated for 15 mins followed by substrate addition and measured after 1 hr by fluorescence assay
T1 sequence (P28062 whole entry): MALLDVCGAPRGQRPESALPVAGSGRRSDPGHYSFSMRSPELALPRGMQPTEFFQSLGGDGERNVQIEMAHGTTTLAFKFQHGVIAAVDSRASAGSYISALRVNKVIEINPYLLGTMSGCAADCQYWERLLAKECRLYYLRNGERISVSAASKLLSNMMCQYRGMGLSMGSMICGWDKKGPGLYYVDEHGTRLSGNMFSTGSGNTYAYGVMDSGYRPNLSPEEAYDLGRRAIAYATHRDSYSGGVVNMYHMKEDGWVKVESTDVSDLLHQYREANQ
In short: (§1)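 Immunoproteasome derived from human PBMC, added at 1 μg/mL (pre-dilution) in 100 mM Tris-HCl pH 7.5. Compounds were diluted to a 10% DMSO solution. After 15 min preincubation at 25 °C, AMC substrate added (100 µM final) and incubated 1 h at 25 °C. Read at ex 355/em 460 nm; IC50 by sigmoidal variable-slope fitting.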

[2] = Selectivity ratio of IC50 for chymotrypsin-like activity of human 20s proteasome beta 5c subunit to IC50 for human proteasome subunit beta-5i chymotrypsin like activity
[3] = molecular target: T2, Proteasome Macropain subunit MB1 (Homo sapiens, UniProt P28074); assay: Inhibition of chymotrypsin-like activity of human 20s proteasome beta 5c subunit using suc-WLA-AMC as flurogenic substrate preincubated for 15 mins followed by substrate addition and measured after 1 hr by fluorescence assay
T2 sequence (P28074 whole entry): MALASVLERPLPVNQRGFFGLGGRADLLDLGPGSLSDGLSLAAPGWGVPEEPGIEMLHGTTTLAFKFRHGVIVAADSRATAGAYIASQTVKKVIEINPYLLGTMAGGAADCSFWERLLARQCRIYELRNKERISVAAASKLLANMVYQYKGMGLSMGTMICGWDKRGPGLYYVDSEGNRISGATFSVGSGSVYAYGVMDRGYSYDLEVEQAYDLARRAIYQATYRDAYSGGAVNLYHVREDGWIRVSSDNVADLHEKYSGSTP
In short: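 Constitutive proteasome isolated from human hepatic cells, added at 40 μg/mL (pre-dilution) in 100 mM Tris-HCl pH 7.5. Compounds came from DMSO diluted in water (10% DMSO solution). Preincubated 15 min at 25 °C, then AMC substrate added (100 µM final) for 1 h at 25 °C. Fluorescence read at 355 nm excitation and 460 nm emission; IC50 from a variable-slope sigmoidal fit.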

[4] = molecular target: T3, Proteasome subunit beta type-9 (Homo sapiens, UniProt P28065); assay: Inhibition of human caspase-like activity of 20s proteasome beta 1i subunit using SUC-PAL-AMC as flurogenic substrate preincubated for 15 mins followed by substrate addition and measured after 1 hr by fluorescence assay; in short: as §1
T3 sequence (P28065 whole entry): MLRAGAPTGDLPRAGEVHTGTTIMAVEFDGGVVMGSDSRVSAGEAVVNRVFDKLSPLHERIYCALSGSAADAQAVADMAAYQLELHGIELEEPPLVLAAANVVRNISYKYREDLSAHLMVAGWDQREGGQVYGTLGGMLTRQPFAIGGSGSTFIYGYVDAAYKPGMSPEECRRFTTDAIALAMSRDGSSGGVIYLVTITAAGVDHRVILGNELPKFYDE

[5] = molecular target: T4, Proteasome subunit beta type-10 (Homo sapiens, UniProt P40306); assay: Inhibition of human trypsin-like activity of 20s proteasome beta 2i subunit using SUC-VGR-AMC as flurogenic substrate preincubated for 15 mins followed by substrate addition and measured after 1 hr by fluorescence assay
T4 sequence (P40306 whole entry): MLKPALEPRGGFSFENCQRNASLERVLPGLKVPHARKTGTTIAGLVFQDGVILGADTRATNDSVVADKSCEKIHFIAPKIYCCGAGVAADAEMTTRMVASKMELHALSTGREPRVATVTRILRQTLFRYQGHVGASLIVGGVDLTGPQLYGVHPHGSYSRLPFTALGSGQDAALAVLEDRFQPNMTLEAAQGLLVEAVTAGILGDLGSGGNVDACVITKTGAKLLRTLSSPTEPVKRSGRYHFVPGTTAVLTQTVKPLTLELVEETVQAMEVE
In short: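 Immunoproteasome derived from human PBMC, added at 1 μg/mL (pre-dilution) in 100 mM Tris-HCl pH 7.5. Compounds were diluted to a 10% DMSO solution. After 15 min preincubation at 25 °C, AMC substrate added (100 µM final) and incubated 1 h at 25 °C.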

RPMI-8226 = assay: Antiproliferative activity against human RPMI-8226 cells assessed as inhibition of cell proliferation after 72 hrs by MTS assay; type: functional, cell-based; conditions: RPMI-8226, 72 h
In short: (§2)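 Cells grown in RPMI-1640 with 10% FBS and penicillin/streptomycin at 37 °C, 5% CO2. Seeded per well at 5×10³ (RPMI-8226) or 3×10⁴ (MM.1S), then exposed 72 h to graded compound concentrations or 0.2% DMSO vehicle. MTS/PMS added for 2–4 h; absorbance at 490 nm minus 690 nm. Inhibition = (Acontrol−Asample)/Acontrol; IC50 by sigmoidal variable-slope regression.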

MM1.S = assay: Antiproliferative activity against human MM1.S cells assessed as inhibition of cell proliferation after 72 hrs by MTS assay; type: functional, cell-based; in short: as §2
[6] = Inhibition of 20s proteasome beta 5c subunit (unknown origin); set-up: species or system Homo sapiens

IC50 [1] | Ratio IC50 [2] | IC50 [3] | IC50 [4] | IC50 [5] | IC50 (RPMI-8226) | IC50 (MM1.S) | IC50 [6] | Structure (SMILES)
80.7 nM | 11.9 | 959 nM | – | – | – | – | – | COc1ccc(C[C@H](NC(=O)[C@@H](C)NC(=O)N2CCc3ccccc3C2)C(=O)N[C@@H](Cc2ccccc2)C(=O)[C@@]2(C)CO2)cc1
25.1 nM | 24.1 | 606 nM | 5770 nM | > 10000 nM | 1880 nM | 1370 nM | – | COc1ccc(C[C@H](NC(=O)[C@@H](C)NC(=O)N2CC[C@H](OC)C2)C(=O)N[C@@H](Cc2ccccc2)C(=O)[C@@]2(C)CO2)cc1
44.5 nM | 24.8 | 1110 nM | – | – | – | – | – | COc1ccc(C[C@H](NC(=O)[C@@H](C)NC(=O)N2CCC(OC)C2)C(=O)N[C@@H](Cc2ccccc2)C(=O)[C@@]2(C)CO2)cc1 (stereo partly drawn)
62.9 nM | 21.2 | 1330 nM | – | – | – | – | – | COc1ccc(C[C@H](NC(=O)[C@@H](C)NC(=O)N2CCCC2)C(=O)N[C@@H](Cc2ccccc2)C(=O)[C@@]2(C)CO2)cc1
61 nM | 0.6 | 35.5 nM | – | – | – | – | – | COc1ccc(C[C@H](NC(=O)[C@H](C)NC(=O)n2c3ccccc3c3ccccc32)C(=O)N[C@@H](Cc2ccccc2)C(=O)[C@@]2(C)CO2)cc1
246 nM | 2 | 498 nM | – | – | – | – | – | COc1ccc(C[C@H](NC(=O)[C@H](C)NC(=O)N2CCCC2)C(=O)N[C@@H](Cc2ccccc2)C(=O)[C@@]2(C)CO2)cc1
38.2 nM | 1.9 | 71.7 nM | – | – | – | – | – | COc1ccc(C[C@H](NC(=O)[C@@H](C)NC(=O)n2c3ccccc3c3ccccc32)C(=O)N[C@@H](Cc2ccccc2)C(=O)[C@@]2(C)CO2)cc1
66 nM | 22.5 | 1480 nM | – | – | – | – | – | COc1ccc(C[C@H](NC(=O)[C@@H](C)NC(=O)N2CC[C@@H](OC)C2)C(=O)N[C@@H](Cc2ccccc2)C(=O)[C@@]2(C)CO2)cc1
37.8 nM | 1.8 | 69.7 nM | – | – | – | – | – | COc1ccc(C[C@H](NC(=O)[C@H](C)NC(=O)N2CCc3ccccc3C2)C(=O)N[C@@H](Cc2ccccc2)C(=O)[C@@]2(C)CO2)cc1
56.8 nM | 5.2 | 293 nM | – | – | – | – | – | COc1ccc(C[C@H](NC(=O)[C@H](C)NC(=O)N2CCC(OC)C2)C(=O)N[C@@H](Cc2ccccc2)C(=O)[C@@]2(C)CO2)cc1 (stereo partly drawn)

Second part, the compound before the results:

Structure (SMILES) | IC50 [1] | Ratio IC50 [2] | IC50 [3] | IC50 [4] | IC50 [5] | IC50 (RPMI-8226) | IC50 (MM1.S) | IC50 [6]
C[C@@H](NC(=O)N1CCC(NC(=O)c2nccs2)CC1)C(=O)N[C@@H](Cc1c[nH]c2ccccc12)C(=O)N[C@@H](CC1CCCCC1)C(=O)[C@@]1(C)CO1 | 719 nM | 1.5 | 1080 nM | – | – | – | – | –
C[C@@H](NC(=O)N1CCC(NC(=O)c2nccs2)CC1)C(=O)N[C@@H](Cc1c[nH]c2ccccc12)C(=O)N[C@@H](Cc1ccccc1)C(=O)[C@@]1(C)CO1 | 323 nM | 1.5 | 468 nM | – | – | – | – | –
C[C@H](NC(=O)N1CCC(NC(=O)c2nccs2)CC1)C(=O)N[C@@H](Cc1c[nH]c2ccccc12)C(=O)N[C@@H](CC1CCCCC1)C(=O)[C@@]1(C)CO1 | 245 nM | 0.9 | 216 nM | – | – | – | – | –
COc1ccc(C[C@H](NC(=O)[C@@H](C)NC(=O)N2CCC[C@H](OC)C2)C(=O)N[C@@H](Cc2ccccc2)C(=O)[C@@]2(C)CO2)cc1 | 37.7 nM | 4.3 | 163 nM | – | – | – | – | –
COc1ccc(C[C@H](NC(=O)[C@@H](C)NC(=O)N2CCC(NC(=O)c3nccs3)CC2)C(=O)N[C@@H](CC2CCCCC2)C(=O)[C@@]2(C)CO2)cc1 | 718 nM | 3.8 | 2710 nM | – | – | – | – | –
COc1ccc(C[C@H](NC(=O)[C@H](C)NC(=O)CN2CCOCC2)C(=O)N[C@@H](Cc2ccccc2)C(=O)[C@@]2(C)CO2)cc1 | – | – | – | – | – | 680 nM | – | 422 nM
COc1ccc(C[C@H](NC(=O)[C@H](C)NC(=O)N2CCC(NC(=O)c3nccs3)CC2)C(=O)N[C@@H](CC2CCCCC2)C(=O)[C@@]2(C)CO2)cc1 | 129 nM | 1.9 | 245 nM | – | – | – | – | –
COc1ccc(C[C@H](NC(=O)[C@H](C)NC(=O)N2CCC(OC)CC2)C(=O)N[C@@H](Cc2ccccc2)C(=O)[C@@]2(C)CO2)cc1 | 18.9 nM | 3.9 | 74 nM | – | – | – | – | –
COc1ccc(C[C@H](NC(=O)[C@@H](C)NC(=O)N2CCC[C@@H](OC)C2)C(=O)N[C@@H](Cc2ccccc2)C(=O)[C@@]2(C)CO2)cc1 | 29.9 nM | 8.2 | 244 nM | 4270 nM | > 10000 nM | 680 nM | 220 nM | –
COc1ccc(C[C@H](NC(=O)[C@@H](C)NC(=O)N2CCC(OC)CC2)C(=O)N[C@@H](Cc2ccccc2)C(=O)[C@@]2(C)CO2)cc1 | 26 nM | 24.9 | 647 nM | > 10000 nM | > 10000 nM | 1920 nM | 1790 nM | –
C[C@H](NC(=O)N1CCC(NC(=O)c2nccs2)CC1)C(=O)N[C@@H](Cc1c[nH]c2ccccc12)C(=O)N[C@@H](Cc1ccccc1)C(=O)[C@@]1(C)CO1 | 21.1 nM | 1.2 | 25.6 nM | 154 nM | > 10000 nM | 110 nM | 110 nM | –
